Shown is part of a subset that was picked to be rich in hits.
HCT116 bCat-KO: beta-catenin-lacking colon tumor cell growth suppression; HCT116 beta-catenin knockout viability, CellTiter-Glo, 60 h; hits give low values; viability, % at 10 µM; 140,000 tested, 1.5% active; AID 818;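 active means viability at or under a set limit, the compound median less 4 SD, cut at about 6% in these data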;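 further: 0% = Hyamine 1622 control at 20 µM and 100% = untreated cell control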
PTEN del growth: suppresses growth of cells with PTEN deletion | AID 827 | HCT116 PTEN-null viability, CellTiter-Glo, 60 h; hits give low values | viability, % at 10 µM | 140,000 tested, 1.2% active;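 active means viability at or below a set limit, 4 SD under the median of all tested compounds, cut at about 3.7% in these data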;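 further: PTEN knockout HCT116 line with beta catenin targeted HCT116 as companion control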
Fibroblast inh: blocks proliferation of human lung fibroblasts; viability, % at 10 µM; 85,000 tested, 1.1% active; LL 47 human lung fibroblast viability, ATP luminescence; hits give low values;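 active means viability at or below 50% in the single dose screen; inactive means viability above 50%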;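 further: compound exposure lasted 72 h before the ATP readout; 100% = median luminescence of untreated cell-only wells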
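Assay system: human lung fibroblast line LL 47, low passage. Input: 1,150 fibroblasts seeded per well. Times: overnight cell rest, 72 h compound treatment at 37 °C. Evaluation: % viability of median cell-only signal. Technique: luminescent ATP detection, CellTiter-Glo. Control set: cell-only wells, no compound.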
HUVEC prolif 384: human endothelial cell proliferation inhibition; HUVEC proliferation, CellTiter-Glo luminescence, 72 h; hits give low values; AID 648; viability, % at 10 µM (by protocol); 86,000 tested, 1.1% active;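 active means viability at or below 30%; inactive means viability above 30%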;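 further: 100% = median luminescence of DMSO-only cell control wells on each plate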
H69AR inhibit: growth inhibitors of human H69AR lung tumor cells. H69AR lung tumor viability, ATP luminescence, 72 h; hits give low values. viability, % at 10 µM. 85,000 tested, 6% active. AID 598;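 active means viability at or below 40%; inactive means viability above 40%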;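 further: multidrug resistant small cell line overexpressing MRP-1 efflux transporter; 100% = mean luminescence of untreated control wells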
* = called active by the depositor; / = not tested or not shown.

SMILES	HCT116 bCat-KO	PTEN del growth	Fibroblast inh	HUVEC prolif 384	H69AR inhibit
COC(=O)c1ccccc1NC(=O)CSc1nc(-c2ccco2)cc(C(F)(F)F)n1	17	13	62	61	24*
CCOC(=O)c1oc2ccc(S(=O)(=O)n3nc(-c4ccccc4)cc3N)cc2c1C	50	42	92	100	86
Cc1cc(C)c(COCc2cc(/C=N/O)c(C)cc2C)cc1/C=N/O	50	61	91	74	18*
O=S(=O)(Nc1ccc(S(=O)(=O)Nc2cccc3ccccc23)cc1)c1ccccc1	95	104	95	92	86
COCCN1C(=O)c2oc3ccccc3c(=O)c2C1c1ccc(OC)c(OC)c1 (centres undefined)	0.1*	0.2*	102	89	102
CC(C)(C)NC(=O)CSc1nc2ccc(NC(=O)CSc3nnc(N)s3)cc2s1	71	74	/	/	/
COc1ccc(OC)c(/C(O)=C/C(=O)C(=O)Nc2cc(C)cc(C)c2)c1	82	86	92	113	17*
CC(C)CN1CN(Cc2ccccc2)CNC1=S	97	100	/	/	/
Cc1ccc(CN(CC(=O)NCCc2ccccc2)C(=O)CCCC(=O)Nc2cc(C)on2)cc1	79	90	99	92	105
Clc1ccc(C2C3=C(Nc4ncnn42)c2ccccc2CC3)cc1 (centres undefined)	39	38	85	51	13*
O=C(Nc1ccccc1N1CCOCC1)C1CCN(S(=O)(=O)c2ccc(F)cc2)CC1	93	98	/	/	/
CCCSc1nc2c(cnn2-c2ccc(C)cc2)c(=O)[nH]1	70	53	91	11*	13*
Cc1cc(N2CCN(C(=O)c3ccco3)CC2)n2nc(C)c(-c3ccccc3)c2n1	91	73	100	80	18*
CCN(CC)S(=O)(=O)c1cccc(-c2nnc(SCC(=O)c3cc(C)n(C4CC4)c3C)o2)c1	/	/	88	97	67
CN1c2ccccc2C(C)(C)C12CC(CCl)=NO2 (centres undefined)	81	82	96	90	4.5*
N#C/C(=C/c1ccc(N2CCOCC2)o1)c1nc2ccccc2[nH]1	84	81	76	51	23*
O=C(Nc1nc(-c2ccccc2)cs1)C1COc2ccccc2O1 (centres undefined)	81	81	111	94	97
Cc1nn(C)c(C)c1NC(=O)CSc1nc(C2CC2)nc2c1cnn2-c1ccccc1	1.3*	1.2*	43*	96	79
CC(C)OP(=O)(OC(C)C)C(NC(=O)c1ccc(Br)cc1)c1ccccc1 (centres undefined)	68	51	94	78	28*
Cc1oc2c(c1C(=O)c1ccccc1)C(=O)C(=O)c1ccccc1-2	1.2*	1.5*	2.1*	3.1*	1.4*
O=C(c1ccccc1)c1nn(-c2ccccc2)c2nnc(Cc3ccccc3)c(=O)n12	50	56	104	58	32*
COc1ccccc1NC(=O)c1ccc(NC(=O)CSc2nnnn2C)cc1	81	91	104	97	2.2*
Cc1cc([N+](=O)[O-])nn1CCCC(=O)N1CCN(c2ccc(F)cc2)CC1	83	89	/	/	/
CCOC(=O)C(C)Oc1cccc2c(=O)n(CC(=O)Nc3ccc4c(c3)OCCO4)ccc12 (centres undefined)	94	88	94	83	82
COc1cc(NC(=O)CSc2nccc(C)n2)c(C)cc1[N+](=O)[O-]	98	95	/	/	/
SMILES	HCT116 bCat-KO	PTEN del growth	Fibroblast inh	HUVEC prolif 384	H69AR inhibit
CCc1nc(SCC(=O)NCc2ccco2)c2c3c(sc2n1)CCCC3	86	78	106	55	57
COc1ccccc1-n1nc(C(=O)Nc2ccc3c(c2)OCO3)c2ccccc2c1=O	81	81	85	74	42
CCCN1C(=O)/C(=C2\SC(N3CCCCC3)=NC2=O)c2ccccc21	65	62	/	89	19*
CN(C)CC(C(=O)c1ccccc1)c1ccccc1 (centres undefined)	1.4*	1.0*	17*	41	0.1*
CCCCc1ccc(-c2csc(/C(C#N)=C\c3ccc(C)o3)n2)cc1	95	87	/	/	/
CCOC(=O)c1ccc(N=c2sc(C(=O)OC)cc(=O)n2Cc2ccc3c(c2)OCO3)cc1	6	14	96	82	33*
COCCn1nnnc1C(C(C)C)N(Cc1cccnc1)Cc1cc2cc(OC)ccc2[nH]c1=O (centres undefined)	89	93	104	83	91
CSc1cc(/C=N/O)c(SC)s1	86	86	/	/	/
CCCCCn1c(N)c(-c2nc3ccccc3s2)c2c([N+](=O)[O-])nn(C)c(=O)c21	27	8	60	54	15*
Cn1cc([N+](=O)[O-])c(C(=O)Nc2ccc(Br)cn2)n1	2.7*	1.4*	/	/	/
S=c1[nH]nc(COc2ccc3c(c2)OCO3)n1-c1ccccc1	93	100	98	93	37*
Cc1cc(NC(=O)CN2CC3CC(C2)c2cccc(=O)n2C3)nc2c1c(=O)oc1ccccc12 (centres undefined)	/	/	99	89	91
O=C(OCC#CCSc1nnc(-c2ccccc2)o1)c1cccs1	90	81	97	87	87
Cc1cccc(CC(=O)Nc2cc(C)c3c(=O)oc4ccccc4c3n2)c1	85	87	87	62	12*
CCC(C)c1ccccc1OCCn1ccnc1 (centres undefined)	83	98	/	/	/
O=C(CN1CCN(S(=O)(=O)c2ccc(F)cc2)CC1)Nc1ccc(Cl)c(C(F)(F)F)c1	62	46	88	71	9.0*
CCCC/C(C)=N\NC(=O)CNS(=O)(=O)c1ccc([N+](=O)[O-])cc1	0.5*	0.4*	/	/	/
CN(CC(=O)Nc1ccccc1C(=O)N1CCCC1)S(=O)(=O)c1ccc(Cl)cc1	84	88	105	104	96
Nc1cccc(Cl)c1N1CCOCC1	96	105	104	113	112
CCOC(=O)c1cccc(NC(=O)c2cccnc2)c1	106	103	/	102	31*
Cn1cc(C(=O)c2ccc(Cl)cc2Cl)cc1C(=O)N/N=C(\N)COc1ccc(F)cc1	23	18	82	86	25*
O=C(/C=C/c1cccc(C(F)(F)F)c1)Nc1cccc(C(F)(F)F)c1	3.8*	2.3*	/	/	/
CCN1CCN(c2ncc3c(n2)CC(c2cc(OC)c(OC)c(OC)c2)CC3=O)CC1 (centres undefined)	15	18	51	51	17*
COc1ccc(CCn2c(N)c(C(=O)NCc3ccco3)c3nc4ccccc4nc32)cc1	40	33	/	/	/
COc1ccc(C(CC(=O)NCc2ccco2)c2ccc(F)cc2)cc1 (centres undefined)	86	83	91	92	97
SMILES	HCT116 bCat-KO	PTEN del growth	Fibroblast inh	HUVEC prolif 384	H69AR inhibit
COC(=O)CN1C(=O)C(O)(CC(=O)c2ccccc2)c2ccccc21 (centres undefined)	98	102	101	85	96
CC(C)(C)C1=CC(=O)C(N2CCOCC2)=CC1=O	2.0*	2.0*	/	/	/
Cc1nc(NC(=O)c2ccccc2)sc1-c1csc(Nc2ccc(Cl)cc2)n1	81	69	/	/	/
C=CCn1nc([N+](=O)[O-])nc1Sc1cccc2cccnc12	2.1*	1.8*	/	/	/
C#CCN1C(=O)C(O)(CC(=O)c2cccc(OC)c2)c2ccccc21 (centres undefined)	34	19	102	93	20*
Cc1oc2c(C)c3oc(=O)c4c(c3cc2c1C)CCC4	78	81	95	102	74
